Source: PubChem
Shown are actives, neighbours in structure and some others; about 2% of the full set was active somewhere.
Jurkat tox 60K = cytotoxicity toward Jurkat cells; Jurkat E6.1 viability, ATP luminescence, 48 h; inhibition, % at 4 µM; actives 1.2% (n = 56,000); AID 463;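 active = inhibition above the mean inhibition of all tested compounds plus 3 SD, cut at about 28% in these data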
Her2 expr inh = lowers expression of human Her2 kinase. SKBR-3 HER2 protein level, AlphaScreen, 18-24 h; hits give low values. HER2 level % of control, % at 10 µM. actives 0.69% (n = 65,000);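 active = HER2 level under 5% of the carrier-only control; inconclusive = no clear call, values can overlap the other calls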;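 also: lower value means stronger loss of Her2 protein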
Target sequence (P04626 whole entry, looked up): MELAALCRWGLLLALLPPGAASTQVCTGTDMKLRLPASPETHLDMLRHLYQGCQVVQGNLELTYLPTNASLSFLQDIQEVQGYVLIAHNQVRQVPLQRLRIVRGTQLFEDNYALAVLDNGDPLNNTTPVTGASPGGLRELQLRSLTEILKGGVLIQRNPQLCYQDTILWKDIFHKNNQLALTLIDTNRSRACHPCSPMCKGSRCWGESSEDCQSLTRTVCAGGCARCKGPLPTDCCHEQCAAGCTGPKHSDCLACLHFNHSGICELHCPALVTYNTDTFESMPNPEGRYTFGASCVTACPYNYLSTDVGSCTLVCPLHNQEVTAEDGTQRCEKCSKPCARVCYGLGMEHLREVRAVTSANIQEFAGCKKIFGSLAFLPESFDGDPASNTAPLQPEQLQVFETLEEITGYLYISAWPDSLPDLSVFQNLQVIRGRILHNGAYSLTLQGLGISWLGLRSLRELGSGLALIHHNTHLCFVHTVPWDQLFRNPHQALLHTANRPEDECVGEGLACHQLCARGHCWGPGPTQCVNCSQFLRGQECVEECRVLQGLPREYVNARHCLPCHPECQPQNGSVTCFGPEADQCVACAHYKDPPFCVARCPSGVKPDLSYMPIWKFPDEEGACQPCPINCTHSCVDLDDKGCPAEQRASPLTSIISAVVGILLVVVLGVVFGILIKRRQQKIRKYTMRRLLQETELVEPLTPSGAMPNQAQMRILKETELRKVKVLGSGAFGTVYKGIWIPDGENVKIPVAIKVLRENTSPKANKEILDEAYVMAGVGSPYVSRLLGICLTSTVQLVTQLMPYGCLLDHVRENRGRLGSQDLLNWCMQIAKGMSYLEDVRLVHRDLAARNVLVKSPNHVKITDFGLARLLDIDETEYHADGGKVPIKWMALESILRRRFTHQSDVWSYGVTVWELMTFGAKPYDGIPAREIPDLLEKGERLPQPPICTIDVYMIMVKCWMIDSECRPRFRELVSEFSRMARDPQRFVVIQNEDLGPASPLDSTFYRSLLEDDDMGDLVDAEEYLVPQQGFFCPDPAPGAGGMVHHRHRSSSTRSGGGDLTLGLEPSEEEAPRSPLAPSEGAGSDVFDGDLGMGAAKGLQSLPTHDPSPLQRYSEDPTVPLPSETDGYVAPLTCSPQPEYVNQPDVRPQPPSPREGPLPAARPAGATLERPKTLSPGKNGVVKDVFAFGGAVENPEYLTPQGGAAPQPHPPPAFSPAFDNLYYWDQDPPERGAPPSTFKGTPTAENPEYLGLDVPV
SK-BR-3 tox 24h = SK-BR-3 proliferation inhibitors | actives 0.47% (n = 41,000) | viability, % at 10 µM | AID 847 | SK-BR-3 viability, CellTiter-Glo ATP luminescence, 24 h; hits give low values;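 active = viability at or below the median of all test compounds minus 3 SD, in both replicates if run twice, cut at about 45% in these data; inconclusive = duplicate replicates that disagree with each other; inactive = viability above that cutoff in every replicate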
HEK293 NFkB inh = lowers PMA/ionomycin-induced NF-kB signal in HEK293 cells; AID 465; actives 0.21% (n = 62,000); inhibition, % at 3 µM; HEK-293 NF-kB luciferase reporter, luminescence;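 active = inhibition above the mean of all tested compounds plus 3 SD, cut at about 40% in these data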
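Material: HEK-293 cells with stable firefly luciferase reporter driven by four HIV NF-kB elements / Also added: PMA plus ionomycin mix as NF-kB-activating stimulus / Compound dosing: 3 µM once, 0.30% DMSO / Times: 1 h pretreatment, 16 h stimulation, 37 °C / Signal: luminescence / Evaluation: per-plate % inhibition versus controls / Benchmarks: DMSO and 10 µM reference inhibitor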
Numbers stand for hits; 0 = inactive; ? = inconclusive; - = no result shown.

SMILES | Jurkat tox 60K | Her2 expr inh | SK-BR-3 tox 24h | HEK293 NFkB inh
COc1ccc(Nc2cc(C)nc3ncnn23)c(OC)c1 | 0 | 0 | - | 0
O=C(C1CC1)N1CCC(c2nc(-c3ccc(S(=O)(=O)NCC4CCCO4)cc3)no2)CC1 (stereo unspecified) | 52 | 0 | 0 | 0
N#CC(C#N)=c1ccc2c(c1)N1C3=C(CCCC3)CC3CCCCC31N=2 (stereo unspecified) | 0 | -28 | 0 | 0
CNC(=O)CCc1nc(-c2ccc(C(C)(C)C)cc2)no1 | 0 | 0 | 0 | 70
Cc1ccc2nc(-c3ccccc3)cn2c1 | 0 | 0 | - | 70.8
CCN1CCc2c(C#N)c(N3CCCCC3)nc(N3CCOCC3)c2C1 | - | -22 | 0 | -
CCOc1cc(C(=O)Nc2cc(C)ccn2)cc(OCC)c1OCC | 0 | 0 | 0 | 0
COC(=O)c1cc(Nc2ncnc3c2cnn3-c2ccccc2)cc(C(=O)OC)c1 | 0 | 0 | - | 0
CCn1c(C)nc2cc(-c3nc4n(n3)Cc3ccccc3-4)ccc21 | 61.9 | 0 | - | 93.1
CCCCCCOC(=O)C(C#N)c1nc2ccccc2nc1N1CCN(C)CC1 (stereo unspecified) | 0 | -4.8 | 4.9 | 0
COc1cc2c(=O)n(Cc3ccco3)c(=O)n(CC(=O)c3cccc(Br)c3)c2cc1OC | 0 | 0 | 42 | 0
COc1ccc(CNc2cc(C)nc3ncnn23)c(OC)c1 | 79.8 | 0 | 39.6 | 0
COc1ccc(CNC(=O)c2cc3c(C)nc4ccccc4c3o2)c(OC)c1 | 60.2 | 0 | - | 0
COc1ccc(C(=O)c2ccc(N(C)C)cc2)c(OC)c1 | 81.4 | 0 | 0 | 0
CCCCCCn1ccc(=N)cc1 | 40.9 | 0 | 0 | 0
CCOC(=O)N1CCN(c2cc3[nH]c(=S)[nH]c3cc2F)CC1 | 0 | 0 | 0 | 0
CSCCOC(=O)c1[nH]c2c(c1C)C(=O)CC(c1ccco1)C2 (stereo unspecified) | 85.1 | 0 | - | 0
CSc1cccc(NC(=O)CSc2nc3ccccc3o2)c1 | 0 | 0 | 0 | 0
Cc1cccc(-n2nnnc2SCC(=O)c2cc(C)n(Cc3ccco3)c2C)c1 | 0 | 0 | - | 0
CCn1c2ccccc2c2cc(Nc3cc(C)nc4ncnn34)ccc21 | 99 | 0 | - | 47
CCOc1ccc(NC(=O)c2oc3ccccc3c2NC(=O)C(C)C)cc1 | 0 | 0 | - | 0
COc1ccc(-c2cc3nc(C)c(CCC(=O)N4CCCCC4)c(C)n3n2)c(OC)c1 | 0 | 0 | 0 | 0
Cc1ccc(C(C(=O)NCc2ccco2)N(CCc2ccccc2)C(=O)Cn2nnc3ccccc32)o1 (stereo unspecified) | 0 | 0 | 0 | 0
C=CCn1c(SCn2nnc3ccccc3c2=O)nc2scc(-c3cccs3)c2c1=O | 0 | 0 | - | 0
C(=N\c1nccs1)/Nc1nccs1 | 0 | 0 | - | 0
SMILES | Jurkat tox 60K | Her2 expr inh | SK-BR-3 tox 24h | HEK293 NFkB inh
CCOC(=O)N1CCN(C(=O)c2cc(-c3ccc(OCC)cc3)nc3ccccc23)CC1 | 87 | 0 | - | 0
Cc1nn2c(c1-c1ccccc1)NC1=C(C(=O)CCC1)C2c1cccnc1 (stereo unspecified) | 0 | 0 | 0 | 0
CCOc1ccccc1OCc1nn2c(COc3ccccc3)nnc2s1 | 0 | 0 | 0 | 0
O=C(CN1CCOCC1)Nc1nc(-c2ccc3c(c2)CCN3S(=O)(=O)c2ccccc2)cs1 | 0 | 0 | 0 | 0
COC(=O)Cc1ccc2c3ccccc3n(C)c2c1 | - | 0 | 0 | -
Cc1ccccc1N1C(=O)CC(Sc2nnc(-c3ccccc3)o2)C1=O (stereo unspecified) | - | -19 | 4.5 | -
Cc1cnc(C(=O)Nc2cccc3cccnc23)cn1 | 84 | 0 | 0 | 0
O=c1cc(CSc2nnc(-c3cccs3)n2Cc2ccccc2)nc2sc3ccccc3n12 | 71 | 0 | - | 0
Cc1ccc(CCP(=O)(O)CN2CCCCC2)cn1 | 0 | 0 | - | 0
Cc1ccc(-c2noc(C3CCCN(C(=O)c4c(F)cccc4F)C3)n2)cc1 (stereo unspecified) | 0 | 0.1 | 28.1 | 0
CCOC(=O)c1[nH]c(C)c(C(=O)Nc2cc(OC)ccc2OC)c1C | 79.9 | 0 | - | 0
COCCn1c(Cc2ccccc2)nnc1SCC(=O)NC(C)(C)C | 0 | 0 | 0 | 0
C=C(C)Cn1c(-c2ccc(OC)cc2)nc2ccccc21 | - | -20 | 0 | -
Fc1ccc(NCc2cn3ccccc3n2)cc1 | 0 | 0 | - | 0
O=C(O)c1cc2ccc3ccccc3c2[nH]1 | - | 0 | 0 | 0
O=C(c1cccc(OC(F)F)c1)N1CCN(c2ncccn2)CC1 | 0 | 0 | - | 0
COc1ccc(C)cc1Nc1cc(C)nc2nc(C)nn12 | 36 | 0 | - | 0
